Experimental data reported in ChEMBL document CHEMBL1122150, “Synthesis and biological activity of benzothiazolo- and benzoxazolo[3,2-a]quinolinium salts” (1982).

Columns and labels:
[1] = system: HeLa; test: The cytotoxic activity was determined against HeLa cell line; type: functional, Mus musculus; conditions: Homo sapiens, read-out: ED50 (the source's name)
How it was run: (§1)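 KB or HeLa monolayers were grown in Eagle's MEM with 10% fetal calf serum and subcultured every 6–7 days. Drugs were suspended in sterile 0.5% carboxymethylcellulose. 6-Mercaptopurine at 1 μM was the positive control in every run. Cytotoxic concentration is expressed in μg/mL.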

[2] = system: KB; test: The cytotoxic activity was determined against KB cell line.; type: functional, Mus musculus; conditions: Homo sapiens, read-out: ED50 (the source's name); how it was run: as §1
[3] = system: Mus musculus; test: Antitumor activity against Ehrlich Ascites tumor after intraperitoneal administration at a dose of 250 mg/kg in mice; 6/6; type: functional
[4] = system: Mus musculus; test: Antitumor activity against Ehrlich Ascites tumor after intraperitoneal administration at a dose of 400 mg/kg in mice; 0/6; type: functional
[5] = system: Mus musculus; test: Antitumor activity against Ehrlich Ascites tumor after intraperitoneal administration at a dose of 90 mg/kg in mice; 3/5; type: functional
[6] = system: Mus musculus; test: Antitumor activity against P-388 ascitic leukemia in mice, at a dose of 200 mg/kg; 6/6; type: functional
[7] = system: Mus musculus; test: Antitumor activity against P-388 ascitic leukemia in mice, at a dose of 400 mg/kg; 0/6; type: functional
[8] = system: Mus musculus; test: No of survivors was determined for Ehrlich Ascites tumor after intraperitoneal administration at a dose of 100 mg/kg in mice; 6/6; type: functional
[9] = system: Mus musculus; test: No of survivors was determined for P-388 ascitic leukemia in mice, at a dose of 100 mg/kg; 6/6; type: functional
[10] = system: Mus musculus; test: Long term survivors/no of treated mice was determined for Ehrlich Ascites tumor after intraperitoneal administration at a dose of 100 mg/kg in mice; 12/12; type: functional
[11] = system: Mus musculus; test: Antitumor activity against Ehrlich Ascites tumor after intraperitoneal administration at a dose of 150 mg/kg in mice; 6/6; type: functional
[12] = system: Mus musculus; test: Percentage of treated /control was determined against P-388 ascitic leukemia in […] mice, at a dose of 200 mg/kg; type: functional
How it was run: (§2)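 Female BDF1 mice bearing P-388 ascitic leukemia, run per standard NCI protocol. Single ip dose on day 1, suspended in 0.9% NaCl with 0.10% Tween 80 and serially diluted in saline. T/C% = median survival time of treated mice / median survival of controls × 100. 5-Fluorouracil at 200 mg/kg as positive control. Groups of 6; mean of three tests.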

[13] = system: Mus musculus; test: Percentage of treated /control was determined against P-388 ascitic leukemia in mice, at a dose of 100 mg/kg; type: functional; how it was run: as §2
[14] = system: Mus musculus; test: Percentage of treated /control was determined for Ehrlich Ascites tumor after intraperitoneal administration at a dose of 100 mg/kg in mice; type: functional
How it was run: (§3)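 Female Albino Swiss mice, five to six weight-matched per group, implanted ip with 1×10^6 viable Ehrlich ascites cells (Trypan blue count). Single ip dose 24 h after implantation (day 1), suspended in 0.9% NaCl with 0.10% Tween 80 and serially diluted in saline. T/C% read at day 12. Survival followed 60 days. Mean of three tests (two at 90 and 100 mg/kg).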

[15] = system: Mus musculus; test: Percentage of treated /control was determined for Ehrlich Ascites tumor after intraperitoneal administration at a dose of 150 mg/kg in mice; type: functional; how it was run: as §3
[16] = system: Mus musculus; test: Percentage of treated /control was determined for Ehrlich Ascites tumor after intraperitoneal administration at a dose of 200 mg/kg in mice; type: functional; how it was run: as §3
[17] = system: Mus musculus; test: Percentage of treated /control was determined for Ehrlich Ascites tumor after intraperitoneal administration at a dose of 250 mg/kg in mice; type: functional; how it was run: as §3
[18] = system: Mus musculus; test: Percentage of treated /control was determined for Ehrlich Ascites tumor after intraperitoneal administration at a dose of 90 mg/kg in mice; type: functional; how it was run: as §3
[19] = system: Mus musculus; test: Antitumor activity against Ehrlich Ascites tumor after intraperitoneal administration at a dose of 200 mg/kg in mice; 6/6; type: functional
[20] = system: Mus musculus; test: Number of toxic death/ no of treated mice was determined for Ehrlich Ascites tumor after intraperitoneal administration at a dose of 400 mg/kg in mice; 6/6; type: functional
[21] = system: Mus musculus; test: Number of toxic death/ no of treated was determined for P-388 ascitic leukemia in mice, at a dose of 400 mg/kg; 6/6; type: functional
[22] = system: Mus musculus; test: Long term survivors/no of treated mice was determined for Ehrlich Ascites tumor after intraperitoneal administration at a dose of 90 mg/kg in mice; 5/10; type: functional
[23] = system: Mus musculus; test: Long term survivors/no of treated mice was determined for Ehrlich Ascites tumor after intraperitoneal administration at a dose of 250 mg/kg in mice; 15/18
[24] = system: Mus musculus; test: Long term survivors/no of treated mice was determined for Ehrlich Ascites tumor after intraperitoneal administration at a dose of 200 mg/kg in mice; 18/18
[25] = system: Mus musculus; test: Long term survivors/no of treated mice was determined for Ehrlich Ascites tumor after intraperitoneal administration at a dose of 150 mg/kg in mice; 15/18
[26] = system: P388; test: Percentage of treated /control was determined against P-388 leukemia in […] mice, at a dose of 320 mg/kg; type: functional, Mus musculus
[27] = system: P388; test: Percentage of treated /control was determined against P-388 leukemia in […] mice, at a dose of 100 mg/kg; type: functional, Mus musculus; how it was run: as §2

O=[N+]([O-])c1ccc2c(ccc3oc4ccccc4[n+]32)c1.[O-][Cl+3]([O-])([O-])[O-]
EC50 [1]: 15 µg/mL
EC50 [2]: 12 µg/mL

O=[N+]([O-])c1ccc2c(ccc3sc4ccccc4[n+]32)c1.[O-][Cl+3]([O-])([O-])[O-]
EC50 [1]: 0.9 µg/mL
EC50 [2]: 0.6 µg/mL
Survival [3]: 6
Survival [4]: 0
Survival [5]: 3
Survival [6]: 6
Survival [7]: 0
Survival [8]: 6
Survival [9]: 6
LTS [10]: 12
Survival [11]: 6
T/C [12]: 218%
T/C [13]: 153%
T/C [14]: 35.8%
T/C [15]: -0.4%
T/C [16]: -6.2%
T/C [17]: -2.5%
T/C [18]: 57.3%
Survival [19]: 6
Toxicity [20]: 6
Toxicity [21]: 6
LTS [22]: 5
LTS [23]: 15
LTS [24]: 18
LTS [25]: 15

COc1cc2c(ccc3c4cc(OC)c(OC)cc4c[n+](C)c23)cc1O.[Cl-] [FAGARONINE]
EC50 [2]: 0.7 µg/mL
T/C [26]: 290%

COc1cc2c[n+](C)c3c4cc5c(cc4ccc3c2cc1OC)OCO5.[Cl-] [NITIDINE CHLORIDE]
T/C [27]: 129%
